Measurements taken from ChEMBL document CHEMBL3124843, “Synthesis, cytostatic, antimicrobial, and anti-HCV activity of 6-substituted 7-(het)aryl-7-deazapurine ribonucleosides” (J Med Chem, 2014).
Active and inactive are the calls of the source. No rule for the calls is given here.

How the values were obtained:
[1] = Cytotoxicity against human HuH7 cells infected with Hepatitis C virus subtype 2a; assay type: cell-based, Huh-7
Hepatitis C virus [2] = assay: Antiviral activity against Hepatitis C virus subtype 2a infected in human HuH7 cells; assay type: functional, organism-based, Hepacivirus hominis; conditions: genotype 2a, Huh-7
[3] = Cytotoxicity against human HuH7 cells infected with Hepatitis C virus subtype 1b; assay type: cell-based, Huh-7
Hepatitis C virus [4] = assay: Antiviral activity against Hepatitis C virus subtype 1b infected in human HuH7 cells; assay type: functional, organism-based, Hepacivirus hominis; conditions: genotype 1b, Huh-7
Candida tropicalis = assay: Antifungal activity against Candida tropicalis after 48 hrs; assay type: functional, organism-based
Pichia kudriavzevii = assay: Antifungal activity against Candida crusei after 48 hrs; assay type: functional, organism-based
Candida parapsilosis = assay: Antifungal activity against Candida parapsilosis after 48 hrs; assay type: functional, organism-based
Candida albicans = assay: Antifungal activity against Candida albicans after 48 hrs; assay type: functional, organism-based
Pseudomonas aeruginosa [5] = assay: Antibacterial activity against multi-resistant Pseudomonas aeruginosa A/16575 after 24 hrs; assay type: functional, organism-based
Escherichia coli [6] = assay: Antibacterial activity against multi-resistant Escherichia coli C/16702 after 24 hrs; assay type: functional, organism-based
[7] = test system: Staphylococcus haemolyticus; assay: Antibacterial activity against methicillin-resistant Staphylococcus haemolyticus A/16568 after 24 hrs; assay type: functional, organism-based
Staphylococcus aureus [8] = assay: Antibacterial activity against methicillin-resistant Staphylococcus aureus MRSA 4591 after 24 hrs; assay type: functional, organism-based
Pseudomonas aeruginosa [9] = assay: Antibacterial activity against Pseudomonas aeruginosa CCM 3955 after 24 hrs; assay type: functional, organism-based
Escherichia coli [10] = assay: Antibacterial activity against Escherichia coli CCM 3954 after 24 hrs; assay type: functional, organism-based
Staphylococcus aureus [11] = assay: Antibacterial activity against Staphylococcus aureus CCM 3953 after 24 hrs; assay type: functional, organism-based
Enterococcus faecalis = assay: Antibacterial activity against Enterococcus faecalis CCM 4224 after 24 hrs; assay type: functional, organism-based
[12] = Antiproliferative activity against human HeLaS3 cells after 72 hrs by XTT assay; assay type: functional, cell-based; conditions: HeLa S3, 72 h
Procedure, shortened: (§1)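 Antiproliferative test on HL-60 promyelocytic leukemia and HeLa S3 cervical carcinoma cells growing in liquid suspension.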

HL-60 = assay: Antiproliferative activity against human HL60 cells after 72 hrs by XTT assay; assay type: functional, cell-based; conditions: HL-60, 72 h; procedure, shortened: as §1
HepG2 = assay: Antiproliferative activity against human HepG2 cells after 72 hrs by XTT assay; assay type: functional, cell-based; conditions: HepG2, 72 h
MRC5 = assay: Cytostatic activity against human MRC5 cells after 72 hrs by MTT assay; assay type: ADME, cell-based; conditions: MRC5, 72 h
Procedure, shortened: (§2)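 IC50 is the concentration that cuts cell growth by 50%, read by quantitative metabolic MTT staining after a 3-day treatment. The resistant sublines were made by raising the concentration of the cytotoxic drug step by step. CEM-DNR-bulk (daunorubicin-selected) stably overexpresses mrp-1. K562-TAX (paclitaxel-selected) expresses only mdr-1. HCT116p53−/− carries null p53 alleles. BJ and MRC-5 are nonmalignant fibroblasts.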

BJ = assay: Cytostatic activity against human BJ cells after 72 hrs by MTT assay; assay type: ADME, cell-based; procedure, shortened: as §2
HCT-116 [13] = assay: Cytostatic activity against p53-deficient human HCT116 cells after 72 hrs by MTT assay; assay type: functional, cell-based; conditions: HCT-116, 72 h; procedure, shortened: as §2
HCT-116 [14] = assay: Cytostatic activity against human HCT116 cells after 72 hrs by MTT assay; assay type: functional, cell-based; conditions: HCT-116, 72 h; procedure, shortened: as §2
A549 = assay: Cytostatic activity against human A549 cells after 72 hrs by MTT assay; assay type: functional, cell-based; conditions: A549, 72 h; procedure, shortened: as §2
K562 [15] = assay: Cytostatic activity against paclitaxel-resistant human K562 cells after 72 hrs by MTT assay; assay type: functional, cell-based; conditions: K562, 72 h; procedure, shortened: as §2
K562 [16] = assay: Cytostatic activity against human K562 cells after 72 hrs by MTT assay; assay type: functional, cell-based; conditions: K562, 72 h; procedure, shortened: as §2
[17] = Cytostatic activity against human CEM-DNR-bulk cells after 72 hrs by MTT assay; assay type: functional, cell-based; procedure, shortened: as §2
CCRF-CEM = assay: Cytostatic activity against human CCRF-CEM cells after 72 hrs by MTT assay; assay type: functional, cell-based; procedure, shortened: as §2

SMILES: CNc1ncnc2c1ccn2[C@@H]1O[C@H](CO)[C@@H](O)[C@H]1O
- CC50 [1]: > 44 µM
- EC50 (Hepatitis C virus [2]): > 44 µM
- CC50 [3]: > 44 µM
- EC50 (Hepatitis C virus [4]): 0.82 µM
- Activity (Candida tropicalis): inactive
- Activity (Pichia kudriavzevii): inactive
- Activity (Candida parapsilosis): inactive
- Activity (Candida albicans): inactive
- Activity (Pseudomonas aeruginosa [5]): inactive
- Activity (Escherichia coli [6]): inactive
- Activity [7]: inactive
- Activity (Staphylococcus aureus [8]): inactive
- Activity (Pseudomonas aeruginosa [9]): inactive
- Activity (Escherichia coli [10]): inactive
- Activity (Staphylococcus aureus [11]): inactive
- Activity (Enterococcus faecalis): inactive
- IC50 [12]: > 20 µM
- IC50 (HL-60): 12.8 µM
- IC50 (HepG2): > 20 µM
- IC50 (MRC5): 97.8 µM
- IC50 (BJ): 91.4 µM
- IC50 (HCT-116 [13]): > 20 µM
- IC50 (HCT-116 [14]): > 20 µM
- IC50 (A549): > 20 µM
- IC50 (K562 [15]): 0.92 µM
- IC50 (K562 [16]): > 20 µM
- IC50 [17]: 4.89 µM
- IC50 (CCRF-CEM): > 20 µM

SMILES: Cc1nc(N)c2c(I)cn([C@@H]3O[C@H](CO)[C@@H](O)[C@H]3O)c2n1
- CC50 [1]: > 44 µM
- EC50 (Hepatitis C virus [2]): > 44 µM
- CC50 [3]: > 44 µM
- EC50 (Hepatitis C virus [4]): 2.45 µM
- Activity (Candida tropicalis): inactive
- Activity (Pichia kudriavzevii): inactive
- Activity (Candida parapsilosis): inactive
- Activity (Candida albicans): inactive
- Activity (Pseudomonas aeruginosa [5]): inactive
- Activity (Escherichia coli [6]): inactive
- Activity [7]: inactive
- Activity (Staphylococcus aureus [8]): inactive
- Activity (Pseudomonas aeruginosa [9]): inactive
- Activity (Escherichia coli [10]): inactive
- Activity (Staphylococcus aureus [11]): inactive
- Activity (Enterococcus faecalis): inactive
- IC50 [12]: 4.18 µM
- IC50 (HL-60): 2.05 µM
- IC50 (HepG2): 6.31 µM
- IC50 (MRC5): 85.8 µM
- IC50 (BJ): 24.6 µM
- IC50 (HCT-116 [13]): > 20 µM
- IC50 (HCT-116 [14]): > 20 µM
- IC50 (A549): 12.1 µM
- IC50 (K562 [15]): 1.11 µM
- IC50 (K562 [16]): 5.12 µM
- IC50 [17]: 3.48 µM
- IC50 (CCRF-CEM): 9.03 µM

SMILES: CSc1ncnc2c1c(-c1ccccc1)cn2[C@@H]1O[C@H](CO)[C@@H](O)[C@H]1O
- CC50 [1]: > 44 µM
- EC50 (Hepatitis C virus [2]): > 44 µM
- CC50 [3]: > 44 µM
- EC50 (Hepatitis C virus [4]): 23.3 µM
- Activity (Candida tropicalis): inactive
- Activity (Pichia kudriavzevii): inactive
- Activity (Candida parapsilosis): inactive
- Activity (Candida albicans): inactive
- Activity (Pseudomonas aeruginosa [5]): inactive
- Activity (Escherichia coli [6]): inactive
- Activity [7]: inactive
- Activity (Staphylococcus aureus [8]): inactive
- Activity (Pseudomonas aeruginosa [9]): inactive
- Activity (Escherichia coli [10]): inactive
- Activity (Staphylococcus aureus [11]): inactive
- Activity (Enterococcus faecalis): inactive
- IC50 [12]: > 20 µM
- IC50 (HL-60): > 20 µM
- IC50 (HepG2): > 20 µM
- IC50 (MRC5): > 100 µM
- IC50 (BJ): > 100 µM
- IC50 (HCT-116 [13]): > 20 µM
- IC50 (HCT-116 [14]): > 20 µM
- IC50 (A549): > 20 µM
- IC50 (K562 [15]): > 20 µM
- IC50 (K562 [16]): > 20 µM
- IC50 [17]: > 20 µM
- IC50 (CCRF-CEM): > 20 µM

SMILES: Nc1nc2c(c(-c3ccsc3)cn2[C@@H]2O[C@H](CO)[C@@H](O)[C@H]2O)c(=O)[nH]1
- CC50 [1]: > 44 µM
- EC50 (Hepatitis C virus [2]): > 44 µM
- CC50 [3]: > 44 µM
- EC50 (Hepatitis C virus [4]): > 44 µM
- Activity (Candida tropicalis): inactive
- Activity (Pichia kudriavzevii): inactive
- Activity (Candida parapsilosis): inactive
- Activity (Candida albicans): inactive
- Activity (Pseudomonas aeruginosa [5]): inactive
- Activity (Escherichia coli [6]): inactive
- Activity [7]: inactive
- Activity (Staphylococcus aureus [8]): inactive
- Activity (Pseudomonas aeruginosa [9]): inactive
- Activity (Escherichia coli [10]): inactive
- Activity (Staphylococcus aureus [11]): inactive
- Activity (Enterococcus faecalis): inactive
- IC50 [12]: > 20 µM
- IC50 (HL-60): > 20 µM
- IC50 (HepG2): > 20 µM
- IC50 (MRC5): > 100 µM
- IC50 (BJ): > 100 µM
- IC50 (HCT-116 [13]): > 20 µM
- IC50 (HCT-116 [14]): > 20 µM
- IC50 (A549): > 20 µM
- IC50 (K562 [15]): 18.3 µM
- IC50 (K562 [16]): > 20 µM
- IC50 [17]: > 20 µM
- IC50 (CCRF-CEM): > 20 µM

SMILES: CN(C)c1ncnc2c1c(-c1cc3ccccc3o1)cn2[C@@H]1O[C@H](CO)[C@@H](O)[C@H]1O
- CC50 [1]: > 44 µM
- EC50 (Hepatitis C virus [2]): > 44 µM
- CC50 [3]: > 44 µM
- EC50 (Hepatitis C virus [4]): 19.2 µM
- Activity (Candida tropicalis): inactive
- Activity (Pichia kudriavzevii): inactive
- Activity (Candida parapsilosis): inactive
- Activity (Candida albicans): inactive
- Activity (Pseudomonas aeruginosa [5]): inactive
- Activity (Escherichia coli [6]): inactive
- Activity [7]: inactive
- Activity (Staphylococcus aureus [8]): inactive
- Activity (Pseudomonas aeruginosa [9]): inactive
- Activity (Escherichia coli [10]): inactive
- Activity (Staphylococcus aureus [11]): inactive
- Activity (Enterococcus faecalis): inactive
- IC50 [12]: > 20 µM
- IC50 (HL-60): > 20 µM
- IC50 (HepG2): > 20 µM
- IC50 (MRC5): > 100 µM
- IC50 (BJ): > 100 µM
- IC50 (HCT-116 [13]): > 20 µM
- IC50 (HCT-116 [14]): > 20 µM
- IC50 (A549): > 20 µM
- IC50 (K562 [15]): > 20 µM
- IC50 (K562 [16]): > 20 µM
- IC50 [17]: > 20 µM
- IC50 (CCRF-CEM): > 20 µM
